Active and inactive are the calls of the source. No cut-off for these calls is given here.
Tests used:
[1] = target: DNA ligase 1 (Homo sapiens) (UniProt P18858); assay: Inhibition of human Lig1 at 10 uM using double strand nicked DNA as substrate after 30 mins in presence of ATP by acrylamide-based fluorescence-assay
Procedure, shortened: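 Cy3-labelled nicked duplex (52-mer annealed to 25- and 27-mers; 1 pmol) with purified hLigI (0.2 pmol) in 50 mM Tris-Cl pH 7.5, 10 mM MgCl2, 0.25 mg/mL BSA, 100 mM NaCl, 500 µM ATP. Compound at 10 μM; 30 min at 37 °C. Stopped with formamide/EDTA; ligated and unligated strands separated on 7 M urea/12% denaturing gel. Triplicate.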

[2] = tested on: MDA-MB-231; assay: Antiproliferative activity against human MDA-MB-231 cells at 10 uM after 48 hrs by MTT assay; type: functional, cell-based
Procedure, shortened: (§1)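 Cells seeded and allowed to adhere overnight, then given compound from 10 mM DMSO stock; DMSO alone as vehicle control. Grown 48 h, MTT (5 mg/ml) added for 3 h, formazan dissolved in DMSO, absorbance read at 590 nm. % inhibition = (A control − A treated)/A control × 100; three independent biological replicates. Single-point screen at 10 μM; IC50 from three independent experiments.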

[3] = tested on: DLD-1; assay: Antiproliferative activity against human DLD1 cells at 10 uM after 48 hrs by MTT assay; type: functional, cell-based; procedure, shortened: as §1
[4] = tested on: HeLa; assay: Antiproliferative activity against human HeLa cells at 10 uM after 48 hrs by MTT assay; type: functional, cell-based; procedure, shortened: as §1
[5] = tested on: 4T1 (Mus musculus); assay: Antiproliferative activity against mouse 4T1 cells at 10 uM after 48 hrs by MTT assay
[6] = tested on: HepG2; assay: Antiproliferative activity against human HepG2 cells at 10 uM after 48 hrs by MTT assay; type: functional, cell-based; procedure, shortened: as §1
[7] = tested on: DNA; assay: Binding affinity to Escherichia coli pUC18 DNA assessed as protection against DNase1-mediated cleavage at 500 uM preincubated for 30 mins followed by DNase1 addition measured after 5 mins by 1% agarose gel based UV-transilluminator analysis; type: nucleic-acid assay
Procedure, shortened: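 Linearized pUC18 plasmid DNA (100 ng) incubated with compound (250, 500, 700 μM) or controls (doxorubicin 100 μM; DAPI, methyl green, ampicillin 500 μM) for 30 min at 37 °C in ligation-like buffer. DNase I 0.0025 U added for 5 min at 37 °C, stopped with urea/EDTA buffer, resolved on 1% agarose and imaged under UV.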

Chain of DNA ligase 1 (Homo sapiens) (P18858 whole entry): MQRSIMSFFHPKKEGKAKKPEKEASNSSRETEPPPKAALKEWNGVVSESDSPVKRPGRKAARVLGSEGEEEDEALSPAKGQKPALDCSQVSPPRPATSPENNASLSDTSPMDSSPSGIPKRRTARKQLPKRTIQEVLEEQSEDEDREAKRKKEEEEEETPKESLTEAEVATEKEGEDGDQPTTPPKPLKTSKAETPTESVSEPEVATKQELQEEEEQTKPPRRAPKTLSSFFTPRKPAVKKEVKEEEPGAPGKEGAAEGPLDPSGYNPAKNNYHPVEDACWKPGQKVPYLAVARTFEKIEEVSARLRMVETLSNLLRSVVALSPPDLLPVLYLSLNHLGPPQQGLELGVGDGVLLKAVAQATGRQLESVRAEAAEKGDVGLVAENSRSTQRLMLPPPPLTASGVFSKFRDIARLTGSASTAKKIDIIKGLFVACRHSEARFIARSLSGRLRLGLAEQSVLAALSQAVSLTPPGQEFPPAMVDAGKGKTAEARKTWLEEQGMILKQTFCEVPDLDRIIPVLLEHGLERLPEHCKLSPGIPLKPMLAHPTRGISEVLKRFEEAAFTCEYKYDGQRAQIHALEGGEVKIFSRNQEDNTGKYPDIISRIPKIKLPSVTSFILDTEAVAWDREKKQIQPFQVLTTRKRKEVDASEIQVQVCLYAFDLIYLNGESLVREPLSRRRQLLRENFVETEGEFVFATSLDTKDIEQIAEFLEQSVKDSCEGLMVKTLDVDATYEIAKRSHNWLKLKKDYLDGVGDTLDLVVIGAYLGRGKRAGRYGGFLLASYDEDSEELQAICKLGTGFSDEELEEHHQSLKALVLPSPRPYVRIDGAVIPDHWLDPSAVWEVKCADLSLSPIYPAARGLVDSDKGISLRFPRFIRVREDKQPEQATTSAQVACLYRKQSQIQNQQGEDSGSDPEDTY

| Structure (SMILES) | inhibition [1] [%] | Activity [2] | Activity [3] | Activity [4] | Activity [5] | Activity [6] | Activity [7] |
| --- | --- | --- | --- | --- | --- | --- | --- |
| COc1cc(C(=O)/C=C/c2cc3c(c(C(C)(C)C)c2)OC(N)=C(C#N)C3c2c(C)[nH]c3ccccc23)cc(OC)c1OC (configuration not stated) | < 20 | – | – | – | – | – | – |
| Cc1[nH]c2ccccc2c1C1C(C#N)=C(N)Oc2c1cc(/C=C/C(=O)c1ccc(Cl)cc1)cc2C(C)(C)C (configuration not stated) | > 50 | – | – | – | – | – | – |
| CCC(C)c1cc(/C=C/C(=O)c2cc(OC)c(OC)c(OC)c2)cc2c1OC(N)=C(C#N)C2c1c(C)[nH]c2ccccc12 (configuration not stated) | < 20 | – | – | – | – | – | – |
| COc1ccc2[nH]c(C)c(C3C(C#N)=C(N)Oc4c(C(C)C)cc(/C=C/C(=O)c5cccs5)cc43)c2c1 (configuration not stated) | < 20 | Active | Active | Active | Active | Active | – |
| COc1ccc2[nH]c(C)c(C3C(C#N)=C(N)Oc4c3cc(/C=C/C(=O)c3cccs3)cc4C(C)(C)C)c2c1 (configuration not stated) | < 20 | Active | Active | Active | Active | Active | – |
| Cc1cc(/C=C/C(=O)c2cccs2)cc2c1OC(N)=C(C#N)C2c1c(C)[nH]c2ccccc12 (configuration not stated) | > 45 | Active | Active | Active | Active | Active | – |
| CC1(C)S[C@@H]2[C@H](NC(=O)[C@H](N)c3ccccc3)C(=O)N2[C@H]1C(=O)O | – | – | – | – | – | – | inactive |

— ChEMBL document CHEMBL4138186, “Synthesis and bio-evaluation of indole-chalcone based benzopyrans as promising antiligase and antiproliferative agents” (Eur J Med Chem, 2018)
